Only some compounds are listed: those with a hit (about 2.5% of all), similar ones and a draw of the others.
SENP1 FRET inh: blocks the human SENP1 SUMO protease catalytic domain; inhibition, % at 10 µM; Q9P0U3; recombinant SENP1 catalytic domain, CyPet-SUMO1-YPet FRET cleavage; actives 0.21% (n = 360,000);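 active = inhibition at least 30% at 10 µM, raw YFP signal under a set limit, fluorescence ratio 0.5 to 1.5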
Target sequence (Q9P0U3 419-644 limits assumed): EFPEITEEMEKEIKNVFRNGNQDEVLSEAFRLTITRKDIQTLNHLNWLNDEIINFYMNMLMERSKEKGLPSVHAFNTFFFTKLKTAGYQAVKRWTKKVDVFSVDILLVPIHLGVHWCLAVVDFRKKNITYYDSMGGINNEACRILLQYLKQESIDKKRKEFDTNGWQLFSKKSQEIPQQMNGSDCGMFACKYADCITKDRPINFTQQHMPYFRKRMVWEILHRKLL
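Test system: human SENP1 catalytic domain; medium: Tris pH 8 buffer plus EDTA, NaCl, BME, BSA, NP40, catalase; incubation: 50 min reaction at room temperature; technique: FRET, CFP and YFP emission; controls: no-enzyme low control and enzyme-plus-DMSO high control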
SENP7 inh: blocks the human protease SENP7 | Q9BQF6 | inhibition, % at 5 µM | AID 434973 | actives 1.5% (n = 330,000) | recombinant SENP7, Z-RLRGG-aminoluciferin luminescence, 40 min;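 active = inhibition above about 50% at the single test dose, limit read from the data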
SENP8 block-1: SENP8 protease inhibition; actives 1.2% (n = 330,000); AID 2540; Q96LD8; purified SENP8, Z-RLRGG-aminoluciferin cleavage, luminescence; inhibition, % at 10 µM; in the data active = inhibition above about 50%
Target sequence (Q96LD8 whole entry, looked up): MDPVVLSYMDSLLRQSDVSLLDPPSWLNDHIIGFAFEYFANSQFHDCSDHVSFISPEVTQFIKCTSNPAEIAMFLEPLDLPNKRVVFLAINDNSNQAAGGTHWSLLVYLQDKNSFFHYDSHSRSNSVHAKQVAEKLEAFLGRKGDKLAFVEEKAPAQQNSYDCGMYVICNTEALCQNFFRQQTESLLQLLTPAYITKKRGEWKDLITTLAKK
SENP6 inh: SENP6 protease inhibition. Recombinant SENP6 catalytic domain, aminoluciferin luminescence. actives 1.8% (n = 330,000). inhibition, % at 10 µM;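 active = inhibition above about 50% at the single tested dose, limit read from the data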
SENP8 block-2: inhibitors of human SENP8 protease; inhibition, % at 20 µM; actives 0.64% (n = 360,000); Q96LD8; recombinant SENP8, Nedd8 substrate fluorescence; in the data active = inhibition mostly above about 40%, no sharp cut-off; inactive = mostly below about 27%
SENP8 conf-1: human SENP8 inhibition, confirmed; shares compounds with SENP7 inh; Recombinant SENP8, Z-RLRGG-aminoluciferin luminescence, 60 min; inhibition, % at 12.5 µM; actives 40% (n = 6,200); AID 488912;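 active = mean inhibition across replicates above about 50%, limit read from the data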
SENP6 conf: human SENP6 inhibition, confirmed; shares compounds with SENP7 inh; recombinant SENP6, Z-RLRGG-aminoluciferin luminescence; inhibition, % at 12.5 µM; actives 58% (n = 6,200)
SENP7 confirm: confirmation of human SENP7 protease inhibitors; actives 69% (n = 6,200); inhibition, % at 12.5 µM; recombinant SENP7, Z-RLRGG-aminoluciferin luminescence, 40 min; shares compounds with SENP7 inh
Casp3 SENP sel: inhibits human caspase-3 in SENP selectivity test; shares compounds with SENP7 inh; purified caspase-3, Z-DEVD-aminoluciferin luminescence, 60 min; inhibition, % at 12.5 µM; actives 60% (n = 6,200);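 active = mean inhibition above about 50%, limit read from the data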
Target sequence (P42574 28-227 limits assumed): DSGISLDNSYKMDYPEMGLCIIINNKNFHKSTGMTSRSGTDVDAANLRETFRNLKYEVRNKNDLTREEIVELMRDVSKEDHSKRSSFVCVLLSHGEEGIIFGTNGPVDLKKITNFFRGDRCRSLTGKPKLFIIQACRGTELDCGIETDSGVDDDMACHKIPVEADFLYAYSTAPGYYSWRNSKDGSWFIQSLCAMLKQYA
Luc interf: luminescence interference (SENP counter-screen) | Pre-incubated SENP8/Z-RLRGG-aminoluciferin, luciferase luminescence interference | shares compounds with SENP7 inh | AID 488919 | actives 39% (n = 6,200) | inhibition, % at 12.5 µM;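 active = mean inhibition above about 50% when retested at one dose, limit read from the data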
SENP8 conf-2: SENP8 (human) inhibition, single concentration confirmation; shares compounds with SENP8 block-2; purified SENP8, Nedd8-AMC/pro-Nedd8 cleavage fluorescence, 30 min; inhibition, % at 25 µM; actives 15% (n = 1,400); AID 624319; in the data active = inhibition mostly above about 39%, no sharp cut-off; inactive = mostly below about 34%
SENP1 conf: SENP1 (human) inhibition, single concentration confirmation. actives 34% (n = 520). recombinant SENP1, CyPet-SUMO1-YPet FRET cleavage. shares compounds with SENP1 FRET inh. inhibition, % at 10 µM; in the data active = inhibition mostly above about 35%, no sharp cut-off; inactive = mostly below about 32%
SENP1 kinetic: SENP1 (human) inhibition, kinetic confirmation; shares compounds with SENP1 FRET inh; recombinant SENP1, CyPet-SUMO1-YPet FRET kinetic cleavage; inhibition, % at 10 µM; actives 26% (n = 520); in the data active = inhibition mostly above about 32%, no sharp cut-off; inactive = mostly below about 29%
Of the large screens only hits and unclear results are named; the others gave an inactive call (follow-up assays come after a bar, where shown).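 Rule for the calls, unless noted: active = mean inhibition above about 50% in the one-dose retest (limit read from the data); inactive = the rest.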

COc1ccc(NC(=O)COC(=O)CC2CC3CCC2C3)c([N+](=O)[O-])c1 (centres undefined)	SENP8 block-2 40 | SENP8 conf-2 inactive
CC(=O)Oc1ccc(N2C(=O)C3C4C=CC(CC4)C3C2=O)cc1[N+](=O)[O-] (centres undefined)	none
O=C(Nc1ccc(F)cc1)Nc1ccc2c(c1)CCC2	none
c1ccc(-c2ccccn2)nc1	none
O=C1/C(=C/c2ccc([N+](=O)[O-])cc2)Oc2cc(O)ccc21	SENP1 FRET inh 62, SENP7 inh 63, SENP8 block-1 57, SENP6 inh 70 | SENP8 conf-1 inactive | SENP6 conf inactive | SENP7 confirm 51 | Casp3 SENP sel inactive | Luc interf 53 | SENP1 conf 45 | SENP1 kinetic inactive
COc1ccc2c(c1)Cc1sc(NC(=O)c3cccnc3)nc1-2	SENP7 inh 84, SENP8 block-1 86, SENP6 inh 89, SENP8 block-2 64 | SENP8 conf-2 inactive
Cc1nn(Cc2ccc(Cl)c(Cl)c2)c(C)c1NC(=O)c1cn(-c2ccccc2)nc1-c1ccccc1	SENP8 block-2 40 | SENP8 conf-2 inactive
Cc1ccc(C)c(Nc2c([N+](=O)[O-])cc(C(=O)N3CC(=O)Nc4ccccc43)cc2[N+](=O)[O-])c1	SENP8 block-2 60 | SENP8 conf-2 inactive
Cn1c(=O)c(Nc2ccc(O)cc2)c2c3c(cccc31)C(=O)c1ccccc1-2	SENP8 block-2 45 | SENP8 conf-2 inactive
CCc1ccc(NC(=O)CC2C(=O)N(c3ccc(C)cc3)C(=O)N2C2CC2)cc1 (centres undefined)	none
CN(Cc1cn(-c2ccccc2)nc1-c1ccc(Cl)cc1)C(=O)CCC(=O)O	SENP8 block-2 40.1 | SENP8 conf-2 inactive
O=C(CCc1nc2ccccc2[nH]1)N1CCc2ccccc2C1	SENP8 block-2 45.1 | SENP8 conf-2 54.5
COc1ccc2c(-c3cc4ccc(OCc5ccc(F)cc5)cc4oc3=O)cc(=O)oc2c1	none (no result: SENP7 inh, SENP8 block-1, SENP6 inh)
Cc1occc1C(=O)Nc1cccc(/C=C/C(=O)O)c1	none
O=C(CSc1ccc(Cl)cc1)Nc1ccccc1Oc1ccccc1	none
CN(CC(=O)Nc1ccc(N2CCOCC2)cc1)C(=O)CCc1cc(C(C)(C)C)c(O)c(C(C)(C)C)c1	none
CCC(C)(C(=O)NC1CCCC1)N(C(=O)CNC(=O)c1ccccc1)c1c(C)n(C)n(-c2ccccc2)c1=O (centres undefined)	none
COC(=O)/C(=C/Nc1ccc(O)cc1)[N+](=O)[O-]	SENP8 block-2 74.4 | SENP8 conf-2 inactive
O=C(N/N=C/c1cccc([N+](=O)[O-])c1)c1nc2ccccc2c(=O)[nH]1	none
CCOC(=O)C1(C)C=C(Nc2ccc(O)cc2)C(=O)N1c1ccc(O)cc1 (centres undefined)	SENP8 block-2 61.2 | SENP8 conf-2 inactive
O=C(NC(CSSCC(NC(=O)c1ccccc1)C(=O)O)C(=O)O)c1ccccc1 (centres undefined)	SENP8 block-2 62.7 | SENP8 conf-2 inactive
COc1c(OC)c(O)c2c(=O)c(O)c(-c3ccccc3)oc2c1OC	SENP8 block-2 42 | SENP8 conf-2 inactive
COC(=O)c1sc(NC(=O)c2ccco2)nc1C	none
O=C(NCc1ccc2c(c1)OCO2)C1CC(c2cccc(Br)c2)=NO1 (centres undefined)	SENP8 block-2 40.3 | SENP8 conf-2 inactive
O=C(Nc1ccc(OCc2ccccc2)cc1)c1cccnc1	none
S=C(NNc1cccc(Cl)c1)NC1CCCCC1	SENP8 block-2 49 | SENP8 conf-2 inactive
CN(C)S(=O)(=O)c1ccc(C(=O)Nc2nc3ccccc3[nH]2)cc1	none
CCc1cccc2c1Sc1ccccc1CC2N1CCNCC1 (centres undefined)	SENP8 block-2 44 | SENP8 conf-2 inactive
CCN(CC)S(=O)(=O)c1ccc(N2CCN(c3cccc(OC)c3)CC2)c([N+](=O)[O-])c1	SENP8 block-2 42.8 | SENP8 conf-2 inactive
COc1ccc(CC(=O)NC(C)c2nnc(SCC(=O)c3ccc(OC)cc3)n2C)cc1 (centres undefined)	none
CC(=O)Oc1ccc2c(c1)CCC1C2CCC2(C)C(OC(C)=O)CCC12 (centres undefined)	SENP8 block-2 46.7 (no result: SENP7 inh, SENP8 block-1, SENP6 inh) | SENP8 conf-2 inactive
CN(C)S(=O)(=O)Nc1cc(Cl)cc(Cl)c1	none
CC1=NCCN1S(=O)(=O)c1cc(Cl)ccc1Cl	SENP8 block-2 47.7 | SENP8 conf-2 inactive
O=C(CSc1ccc(Br)cc1)Nc1ccccc1Oc1ccccc1	SENP8 block-2 50.3 | SENP8 conf-2 inactive
COc1cc(NCCCCCCN)c2ncccc2c1OC	SENP8 block-2 72 (no result: SENP7 inh, SENP8 block-1, SENP6 inh) | SENP8 conf-2 96
COc1ccc(CCN2CC34C=CC(O3)C(C(=O)NCc3ccccc3Cl)C4C2=O)cc1OC (centres undefined)	SENP8 block-2 47 | SENP8 conf-2 inactive
COc1cc(CCC(O)CC(=O)CCc2ccccc2)ccc1O (centres undefined)	SENP8 block-2 46 | SENP8 conf-2 inactive
Cc1occc1C(=O)Nc1ccccc1NC(=O)c1ccoc1C	none
CCc1nc(SCC(=O)N2CCCc3ccccc32)c2oc3ccccc3c2n1	SENP8 block-2 46.3 | SENP8 conf-2 inactive
COc1ccc(N2CC(C(=O)N[C@@H](C)C(=O)N[C@H](CO)c3ccccc3)CC2=O)cc1 (some centres undefined)	SENP8 block-2 53 | SENP8 conf-2 inactive
O=C1CC(=Nc2ccc([N+](=O)[O-])cc2)NN1c1c(Cl)cc(Cl)cc1Cl	SENP8 block-2 95.3 (no result: SENP7 inh, SENP8 block-1, SENP6 inh) | SENP8 conf-2 71.4

High-throughput results deposited in PubChem by Sanford-Burnham Center for Chemical Genomics.
